Source: ChEMBL document CHEMBL1129541, “Synthesis and DNA interactions of benzimidazole dications which have activity against opportunistic infections” (J Med Chem, 1996)

Columns and labels:
Nucleic Acid [1] = experiment: Thermal melting temperature determined for poly(dA).poly(dT) at a concentration of 5*10e-5) M base pairs at a ratio of 0.6 compound per base pair; assay type: nucleic-acid assay
Method in brief: (§1)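 Polymers at 5×10^-5 M base pairs in MES buffer (0.01 M MES, 1×10^-3 M EDTA, pH 6.2) with 0.1 M NaCl. Compound at 0.6 per base pair. Samples are in 1 cm reduced-volume quartz cells. UV absorbance melting curves are recorded, with temperature followed by a thermistor in a reference cuvette.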

Nucleic Acid [2] = experiment: Thermal melting temperature determined for (dG-C)4 at a concentration of 3*10e-6 M base pairs at a ratio of 0.6 compound per base pair; assay type: nucleic-acid assay
Method in brief: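 d(G-C)4 at 3×10^-6 M in duplex, in MES buffer (0.01 M MES, 1×10^-3 M EDTA, pH 6.2) with 0.1 M NaCl. Compound at 0.6 per base pair. The UV absorbance melting curve is recorded in 1 cm quartz cells, with temperature monitored by a thermistor in a reference cuvette.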

Nucleic Acid [3] = experiment: Thermal melting temperature for poly(A).poly(U) at a concentration of 5*10e-5) M base pairs at a ratio of 0.6 compound per base pair; assay type: nucleic-acid assay; method in brief: as §1
Nucleic Acid [4] = experiment: Thermal melting temperature for (dCGCGAATTCGCG)2 at a concentration of 3*10e-6 M base pairs at a ratio of one compound per oligomer duplex
Nucleic Acid [5] = experiment: Binding constant for the sequence d(CGGAATTCGCG)2; parameters: unit not given here

SMILES	ΔTm (Nucleic Acid [1])	ΔTm (Nucleic Acid [2])	ΔTm (Nucleic Acid [3])	ΔTm (Nucleic Acid [4])	K (Nucleic Acid [5])
N=C(N)c1ccc(OCCCCCOc2ccc(C(=N)N)cc2)cc1	12.8	0	0	4.8	2.3e+06
N=C(N)c1ccc2[nH]c(CCCCc3nc4cc(C(=N)N)ccc4[nH]3)nc2c1	24.4	0.5	-0.6	10	1.3e+07
N=C(N)c1ccc2[nH]c(CCc3nc4cc(C(=N)N)ccc4[nH]3)nc2c1	> 26	0.75	-1.1	15.9	7.6e+07
N=C(N)c1ccc2[nH]c(/C=C/c3nc4cc(C(=N)N)ccc4[nH]3)nc2c1	> 26	-1.5	0	22.8	5.3e+08
N=C(N)c1ccc2[nH]c(-c3ccc4[nH]c(CCCCc5nc6cc(-c7nc8cc(C(=N)N)ccc8[nH]7)ccc6[nH]5)nc4c3)nc2c1	> 26	0	0	22.2	4.5e+08
N=C(N)c1ccc2nc(Cc3nc4ccc(C(=N)N)cc4[nH]3)[nH]c2c1	4.9	0	-0.8	2.8	930000
N=C(N)c1ccc(-c2cc3ccc(C(=N)N)cc3[nH]2)cc1	> 26	2.5	3.9	22.2	4.5e+08

More lines, now with the values ahead:

ΔTm (Nucleic Acid [1])	ΔTm (Nucleic Acid [2])	ΔTm (Nucleic Acid [3])	ΔTm (Nucleic Acid [4])	K (Nucleic Acid [5])	SMILES
> 26	0	0	20.8	3.1e+08	c1cc2[nH]c(-c3ccc4[nH]c(CCCCc5nc6cc(-c7nc8cc(C9=NCCN9)ccc8[nH]7)ccc6[nH]5)nc4c3)nc2cc1C1=NCCN1
5.7	0	-0.6	2.8	930000	c1cc2[nH]c(Cc3nc4cc(C5=NCCN5)ccc4[nH]3)nc2cc1C1=NCCN1
25.5	0.5	-1.5	7.1	5.2e+06	c1cc2[nH]c(CCCCc3nc4cc(C5=NCCN5)ccc4[nH]3)nc2cc1C1=NCCN1
> 26	0	0	28.5	2e+09	c1cc2[nH]c(-c3ccc4[nH]c(CCc5nc6cc(-c7nc8cc(C9=NCCN9)ccc8[nH]7)ccc6[nH]5)nc4c3)nc2cc1C1=NCCN1
> 26	0.7	0.9	16.4	8.8e+07	c1cc2[nH]c(CCc3nc4cc(C5=NCCN5)ccc4[nH]3)nc2cc1C1=NCCN1
